The test system of series [1] is Mus musculus. Nature of the series: Toxicity in albino B.K.W mouse assessed as stereotyped behaviour at 20 to 80 mg/kg, sc. It is filed as organism-based. On the set-up: dose 20-80 mg/kg, route subcutaneous. The conditions noted are these: in vivo. The gist of the method: (§1)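 Mice dosed subcutaneously at 20, 40 and 80 mg/kg in 1 mL/kg, doses as free base. Climbing scored as all four paws on the wire, giving a climbing index (% time over 30 min after the first climb) and the maximum time of a single climb. Circling was tested in mice with a unilateral caudate-putamen electrolesion, pre-selected for circling of 7 or more revolutions/2 min in response to apomorphine. Stereotypy was also recorded.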

The subject of series [2] is Columbidae. Kind of series: Inhibition of apomorphine-induced pecking in pigeon. Format: functional. An outline of the steps: (§2)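 Pigeons. Compounds given intramuscularly at up to 4 mg/kg to test induction of pecking. Antagonism of pecking induced by apomorphine (1.62 μM/kg) was also tested, and ED50 values were estimated.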
Series [3] can be described thus: Toxicity in pigeon assessed as pecking. The conditions noted are these: columbidae. The gist of the method:
as §2

Series [4] is filed under the species Rattus norvegicus. Kind of series: Toxicity in Sprague-Dawley rat assessed as sniffing at 12.5 to 50 ug injection into nucleus accumbens. It is filed as organism-based. The settings on record: in vivo, other. An outline of the steps:
(§3)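 Male Sprague-Dawley rats (250 ± 25 g) with stereotaxic guide cannulae aimed at the nucleus accumbens. Tested 10–14 days after surgery with a bilateral 1 μL infusion over 60 s; each rat used once and placement checked histologically. Locomotion counted by photocell cage. Stereotypy scored, where 3–4 = biting, gnawing or licking. Pretreatments given ip: α-methyl-p-tyrosine 250 mg/kg 6 h before, or haloperidol 0.1, propranolol 5 or aceperone 2.5 mg/kg 30 min before.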

For series [5], the species on record is Felis catus. Nature of the series: Inhibition of field stimulation-induced positive ionotrophic response in cat atria. It is filed as functional. The settings on record: Cardiac atrium.
Series [6] concerns Mus musculus. Nature of the series: Toxicity in albino B.K.W mouse assessed as climbing behaviour at 20 to 80 mg/kg, sc. It is filed as organism-based. On the set-up: dose 20-80 mg/kg, route subcutaneous. The conditions noted are these: in vivo. An outline of the steps: as §1
The species entered for series [7] is Rattus norvegicus. Kind of series: Toxicity in Sprague-Dawley rat assessed as hyperactivity treated intra-accumbens injection pretreated with haloperiodol. The conditions noted are these: in vivo, other. It is filed as organism-based. The gist of the method: as §3
Series [8] is filed under the species Rattus norvegicus. Kind of series: Toxicity in Sprague-Dawley rat assessed as hyperactivity treated intra-accumbens injection pretreated with aceperone. Format: organism-based. The conditions noted are these: in vivo, other. An outline of the steps: as §3
For series [9], the species on record is Felis catus. Nature of the series: Inhibition of field stimulation-induced positive chronotrophic response in cat atria. It is filed as functional. The settings on record: Cardiac atrium.
Series [10] is filed under the species Rattus norvegicus. Nature of the series: Toxicity in Sprague-Dawley rat assessed as hyperactivity treated intra-accumbens injection pretreated with alpha-methyl-p-tyrosine. The settings on record: in vivo, other. Format: organism-based. The gist of the method: as §3
Series [11] has as its system Canis familiaris. Nature of the series: Toxicity in dog assessed as emesis at 2 mg/kg, sc. The conditions noted are these: in vivo. Format: organism-based, Canis lupus familiaris. On the set-up: dose 2 mg/kg, route subcutaneous. The gist of the method: (§4)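 Unanaesthetised dogs. For emesis, compound given sc and dogs watched 45 min for an emetic response. For antagonism, compound given sc and apomorphine 100 μg/kg 15 min later.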

The species named for series [12] is Rattus norvegicus. Nature of the series: Toxicity in Sprague-Dawley rat assessed as hyperactivity treated intra-accumbens injection. Format: organism-based. The settings on record: in vivo, other. The gist of the method: as §3
The species entered for series [13] is Canis lupus familiaris. Kind of series: Inhibition of electric stimulated dog right cardioaccelerator nerve. Format: functional. An outline of the steps:
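Dog cardioaccelerator nerve preparation under barbital (200 mg/kg) anaesthesia. Compounds given intravenously up to 1.0 mg/kg. Positive chronotropic responses read by cardiometer, with blood pressure taken from the right femoral artery.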

The subject of series [14] is Mus musculus. Nature of the series: Toxicity in albino B.K.W mouse assessed as circling behaviour at 20 to 80 mg/kg, sc. It is filed as organism-based. On the set-up: dose 20-80 mg/kg, route subcutaneous. The conditions noted are these: in vivo. An outline of the steps: as §1
The species named for series [15] is Rattus norvegicus. Nature of the series: Toxicity in Sprague-Dawley rat assessed as hyperactivity treated intra-accumbens injection pretreated with propranolol. It is filed as organism-based. The settings on record: in vivo, other. The gist of the method:
as §3

The test system of series [16] is Canis familiaris. Kind of series: Increase in resting heart rate in dog at […], iv by cardiotachometer. The settings on record: Canis lupus familiaris. It is filed as functional, organism-based. An outline of the steps: (§5)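 Anaesthetised dog (barbital 200 mg/kg). Compounds given intravenously, highest dose tested 1.0 mg/kg. Blood pressure recorded from the right femoral artery and heart rate by cardiometer. Resting heart rate, blood pressure and positive chronotropic responses were assessed after dosing. Doses calculated as free base.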

In series [17] the test system is Rattus norvegicus. Nature of the series: Induction of rotation in rat with unilateral denervation of caudate nucleus at 4 mg/kg, sc. On the set-up: dose 4 mg/kg. Format: functional, organism-based. The gist of the method: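 Rats given a unilateral 6-hydroxydopamine injection into the substantia nigra. Compounds dosed subcutaneously and the rotations they induced were counted. Apomorphine served as the reference.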

The subject of series [18] is Canis familiaris. Nature of the series: Increase in blood pressure in dog at 50 ug/kg, iv by cardiotachometer. Format: functional, Canis lupus familiaris. An outline of the steps: as §5
Series [19] deals with Canis familiaris. Nature of the series: Increase in heart rate in dog assessed as beats at 50 ug/kg, iv by cardiotachometer. Format: functional, Canis lupus familiaris. An outline of the steps: as §5
For series [20], the species on record is Rattus norvegicus. Kind of series: Toxicity in Sprague-Dawley rat assessed as hyperactivity treated bilateral injection into nucleus accumbens at > 6.25 ug. The settings on record: in vivo, other. It is filed as organism-based. The gist of the method:
as §3

The subject of series [21] is Canis familiaris. Kind of series: Inhibition of apomorphine-induced emesis in dog at 2 mg/kg, sc. It is filed as functional, organism-based. Also on record: dose 2 mg/kg. The conditions noted are these: Canis lupus familiaris. An outline of the steps:
as §4

The species named for series [22] is Rattus norvegicus. Nature of the series: Toxicity in Sprague-Dawley rat assessed as hyperactivity treated bilateral injection into nucleus accumbens. It is filed as organism-based. The settings on record: in vivo, other. The gist of the method: as §3
Series [23] relates to Canis familiaris. Kind of series: Increase in blood pressure in dog at 30 ug/kg, iv by cardiotachometer. Format: functional, Canis lupus familiaris. The gist of the method:
as §5

Series [24] is filed under the species Rattus norvegicus. Kind of series: Toxicity in Sprague-Dawley rat assessed as licking up to 50 ug injection into nucleus accumbens. Format: organism-based. The conditions noted are these: in vivo, other. The gist of the method: as §3
The species named for series [25] is Rattus norvegicus. Kind of series: Toxicity in Sprague-Dawley rat assessed as gnawing up to 50 ug injection into nucleus accumbens. It is filed as organism-based. The conditions noted are these: in vivo, other. The gist of the method: as §3
Series [26] has as its system Canis familiaris. Kind of series: Increase in heart rate in dog assessed as beats at 30 ug/kg, iv by cardiotachometer. It is filed as functional, Canis lupus familiaris. The gist of the method: as §5
The species named for series [27] is Rattus norvegicus. Kind of series: Toxicity in Sprague-Dawley rat assessed as biting up to 50 ug injection into nucleus accumbens. The conditions noted are these: in vivo, other. It is filed as organism-based. The gist of the method:
as §3

The test system of series [28] is Canis familiaris. Kind of series: Increase in resting heart rate in dog at 0.5 mg/kg, iv by cardiotachometer. It is filed as functional, organism-based. On the set-up: dose 0.5 mg/kg. The conditions noted are these: Canis lupus familiaris. The gist of the method:
as §5

Series [29] concerns Mus musculus. Nature of the series: Toxicity in albino B.K.W mouse assessed as stereotyped head and limb movement at 40 to 80 mg/kg, sc. It is filed as organism-based. Also on record: dose 40-80 mg/kg, route subcutaneous. The conditions noted are these: in vivo. An outline of the steps:
as §1

The species entered for series [30] is Rattus norvegicus. Nature of the series: Toxicity in Sprague-Dawley rat assessed as locomotor hyperactivity treated bilateral injection into nucleus accumbens at 50 ug. Format: organism-based. The settings on record: in vivo, other. The gist of the method:
as §3

For series [31], the system named is Canis familiaris. Kind of series: Increase in blood pressure in dog at 0.5 mg/kg, iv by cardiotachometer. It is filed as functional, Canis lupus familiaris. The gist of the method: as §5
The species named for series [32] is Rattus norvegicus. Nature of the series: Toxicity in Sprague-Dawley rat assessed as sniffing at 50 ug injection into nucleus accumbens. Format: organism-based. The conditions noted are these: in vivo, other. The gist of the method: as §3

The source made the active and inactive calls. No cut-off for these calls is given here.

Consider `Br.CC(N)Cc1ccc(O)c(O)c1` (racemic), for which the Activity entry in series [1] was “Non-toxic”; in [3] it was “Non-toxic”; in [4] it was “Toxic”; in [6], “Non-toxic”; in series [7], “Non-toxic”; in [8], “Toxic”. For the same compound, the Activity entry in [10] is reported as “Non-toxic”; in [11], “Non-toxic”; in series [12], “Toxic”; in series [14] it was “Non-toxic”; in series [15], “Toxic”; in series [18], 80%. The figures for the Activity in [19] and in series [20] were 50 bpm and “Toxic”, respectively. Also, the inhibition entry in series [2] was “Active”. For the same compound, the inhibition result in series [5], in series [9] and in series [13] was “inactive” each time. Also, the outcome in [16] was Active. In addition, the result in series [17] and in series [21] was inactive.

Consider `Br.CCCNC(C)Cc1ccc(O)c(O)c1` (racemic), for which the Activity result in [1] is recorded as “Non-toxic”; in series [22], “Toxic”; in series [23], 35%; in series [3] it was “Non-toxic”; in series [6], “Non-toxic”; in [7], “Non-toxic”. Besides, the Activity entry in series [8] is “Toxic”; in series [24], “Toxic”; in [10] it was “Non-toxic”; in series [25], “Toxic”; in series [11] it was “Non-toxic”; in [12], “Toxic”. In addition, the Activity is on record as 35 bpm in series [26], “Non-toxic” in series [14], “Toxic” in [15] and “Toxic” in [27]. The inhibition entry in [5], in [9] and in [13] was “inactive” throughout. Moreover, in series [16], the result was Active. Moreover, the result in series [17] and in [21] was inactive.

For `Br.CCN(CC)C(C)Cc1ccc(O)c(O)c1` (racemic), the Activity result was “Non-toxic” in series [1]; “Non-toxic” in series [3]; “Non-toxic” in series [6]; “Non-toxic” in [24]; “Toxic” in series [29]; “Non-toxic” in [25]. Further, the Activity result in series [11] was “Non-toxic”; in series [30] it was “Toxic”; in [14], “Non-toxic”; in [27], “Non-toxic”; in series [31], “<=10 mmHg”. Further, the inhibition entry in [2] is “Active”. Also, the inhibition result in series [5], in series [9] and in [13] was “inactive” in each case. Moreover, the result in [28] and in [21] was inactive.

`Br.CCNC(C)Cc1ccc(O)c(O)c1` (racemic): the Activity result is given as “Non-toxic” in series [1]; “Toxic” in [32]; “Non-toxic” in series [3]; “Non-toxic” in series [6]; “Non-toxic” in [11]; “Toxic” in series [30]. The Activity result in series [14] is listed as “Non-toxic”. Besides, the inhibition result in series [5], in series [9] and in [13] was “inactive” each time. Moreover, in series [21], the outcome was inactive.

For the origin of these results see ChEMBL document CHEMBL3244290, “N-Alkyl derivatives of (+/-)-alpha-methyldopamine” (J Med Chem, 1979).
